In the library only some 1.9% were active in any assay of this set; here they are far more common.
M4 ag: agonists of human muscarinic M4 receptor (CHRM4) | P08173 | CHO-K1 hM4/Gqi5, Fluo-8 calcium fluorescence; vehicle 0%, full acetylcholine response 100% | activation, % at 3 µM | hit rate 0.14% among 360,000;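 active = activation above the run mean over all test wells plus 3 SD, cut at about 32% in these data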;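 also: peak over basal fluorescence ratio per well then scaled between controls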
M4 PAM: potentiates acetylcholine response at human M4 receptor. hit rate 0.4% among 360,000. CHO-K1 hM4/Gqi5, Fluo-8 calcium fluorescence, ACh EC20; 0% = ACh EC20, 100% = maximal ACh. activation, % at 3 µM;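 active = activation above its plate's cutoff, the mean activation of sample wells plus 3 SD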
CHRM5 antagonist: CHRM5 antagonism in calcium assay; P08912; CHO-hM5 cells, Fluo-8 calcium fluorescence, ACh EC80; inhibition, % at 3 µM; hit rate 0.59% among 360,000; AID 624040;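 active = inhibition above a per-plate cutoff, the mean of that plate's test compounds plus 3 SD, cut at about 27% in these data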
Target sequence (P08912 whole entry, looked up): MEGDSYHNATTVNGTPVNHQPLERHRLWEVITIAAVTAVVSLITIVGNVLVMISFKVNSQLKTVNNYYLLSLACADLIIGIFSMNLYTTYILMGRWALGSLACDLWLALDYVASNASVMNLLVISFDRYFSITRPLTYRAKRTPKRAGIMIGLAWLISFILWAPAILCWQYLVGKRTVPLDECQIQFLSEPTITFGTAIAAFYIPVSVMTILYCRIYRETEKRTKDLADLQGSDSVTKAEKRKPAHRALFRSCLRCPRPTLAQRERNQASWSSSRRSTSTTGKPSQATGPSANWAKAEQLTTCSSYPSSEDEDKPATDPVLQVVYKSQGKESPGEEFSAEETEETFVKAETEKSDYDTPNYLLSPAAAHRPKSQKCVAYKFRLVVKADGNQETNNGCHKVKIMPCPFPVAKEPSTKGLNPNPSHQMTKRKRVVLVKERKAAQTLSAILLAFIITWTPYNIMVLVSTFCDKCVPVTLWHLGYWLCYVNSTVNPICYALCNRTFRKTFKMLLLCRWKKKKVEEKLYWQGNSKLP
M4 antag: CHRM4 antagonism in calcium assay; hit rate 0.73% among 360,000; P08173; CHO-hM4 cells, ACh EC80, Fluo-8 calcium fluorescence; inhibition, % at 3 µM;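 active = inhibition above its plate's cutoff, the mean inhibition of sample wells plus 3 SD, cut at about 27% in these data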
M5 ag: agonists of human muscarinic M5 receptor (CHRM5). P08912. CHO-K1 hM5 cells, Fluo-8 calcium fluorescence; 0% DMSO wells, 100% maximal acetylcholine response. activation, % at 3 µM. hit rate 0.19% among 360,000. AID 624037;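 active = activation above the run's mean over test compounds plus 3 SD, cut at about 23% in these data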;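 also: signal is peak over basal fluorescence ratio across the kinetic read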
CHRM5 PAM: potentiates acetylcholine response at human M5 receptor. hit rate 0.3% among 360,000. P08912. activation, % at 3 µM. CHO-K1 hM5, Fluo-8 calcium, ACh EC20 PAM; 0% = ACh EC20, 100% = ACh EC100;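 active = activation above the run cutoff, the mean activation of all test compounds plus 3 SD, cut at about 18% in these data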
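Replicates: One well per compound, no replicates | System: Human M5 receptor in CHO-K1 cells | Benchmarks: Low control EC20 acetylcholine (0%), high control EC100 acetylcholine (100%) | Probe or stimulus: Acetylcholine, EC20 level | Times: Fluo-8 loading 80 min at 37 °C plus 30 min room temperature | Signal: Intracellular calcium via Fluo-8 fluorescence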
Large screens that a line does not name were inactive; ! = a repeat was not active.

CCCCCCN1Cc2ccccc2C1	none
CCOC(=O)C1=C(COC(=O)CNS(=O)(=O)c2ccc(C)c(C)c2)NC(=O)NC1C (stereo unspecified)	none
COc1ccc(N2CCN(C(=O)C3CCCN3S(=O)(=O)c3cccc4nsnc34)CC2)cc1 (stereo unspecified)	none
C=CC[C@H](CC(=O)N(CCO)Cc1ccccc1)C(=O)N[C@H](COC(=O)[C@@H](CC=C)CC(=O)OC(C)(C)C)Cc1c[nH]c2ccccc12	M4 antag 26.9
C/C(=N\OCc1ccc(C#N)cc1)c1ccccc1	none
Cc1ccc(C(c2sc3nc(C)nn3c2O)N2CCN(c3ccccc3F)CC2)cc1 (stereo unspecified)	CHRM5 PAM 18.8
O=C(COn1nnc2ccccc21)N1CCN(Cc2ccccc2)CC1	none
O=C(COC(=O)c1ccccc1NCCO)Nc1cc(C(F)(F)F)ccc1N1CCOCC1	none
Cc1ccc(NC(=O)c2cc([N+](=O)[O-])ccc2N2CCOCC2)cc1S(=O)(=O)N(C)C	M4 antag 49
CCOC(=O)C(NC(=O)CC)(Nc1cc(C)on1)C(F)(F)F (stereo unspecified)	M4 PAM 33.9
CCOC(=O)c1oc2ccc(Cl)cc2c1NC(C)=O	M4 PAM 19.5
COc1ccc(NC(=O)c2oc3ccc(S(=O)(=O)N4CCC5(CC4)OCCO5)cc3c2C)cc1	M4 ag 32
COc1cc(C(=O)Nc2cc3c(cc2N2CCCCC2)n(C)c(=O)n3C)cc(OC)c1OC	none
N=C1/C(=C/c2coc3ccccc3c2=O)C(=O)N=C2SC(c3ccco3)=NN12	M4 ag 64, CHRM5 antagonist 53, M5 ag 223
O=C1c2cccc3c(O)ccc(c23)C(=O)N1c1ccc(Cl)cc1	M4 ag 75, M5 ag 33
CC(=NNC(=S)N1CCN(c2ccccn2)CC1)c1nccs1	CHRM5 antagonist 29.2, M4 antag 42.9
COC(=O)CN1C(=O)[C@H]2[C@@H](c3ccc(C)o3)N3C(=O)CN(Cc4ccccn4)C(=O)[C@@]3(Cc3ccccc3)[C@H]2C1=O	none
Cc1ccsc1C(=O)NCCc1nnc2ccccn12	none
CCOC(=O)C1=C(C)N(CCO)C(=O)NC1c1ccccc1 (stereo unspecified)	CHRM5 PAM 20
CCCCCCCCn1ccc(=N)cc1	CHRM5 PAM 19.9
CC(=O)c1c(C)nc2ccc([N+](=O)[O-])cc2c1-c1ccccc1	M4 PAM 14
Cc1ccc(NC(=O)CC(NC(=O)c2ccccc2Cl)c2ccccc2)nc1 (stereo unspecified)	none
CC(C(=O)Nc1ccc(S(=O)(=O)N2CCOCC2)cc1)N1C(=O)C2CC=CCC2C1=O (stereo unspecified)	none
Cc1cc(C)n(S(=O)(=O)c2ccc(F)cc2)n1	none
COc1ccc(/C=C/c2ccc3ccccc3[n+]2C)cc1OC	none
Cc1ccc(-c2noc(CCCC(=O)NC3CCCCC3)n2)cc1	none
Cn1c(N)c(C(=O)/C=C/c2ccccc2)c(=O)[nH]c1=O	CHRM5 antagonist 46.8
O=C1C(c2ccccc2)=[N+]([O-])c2ccccc21	none
Brc1ccc(-c2nnc3c4ccccc4nc(N4CCOCC4)n23)cc1	M4 PAM 40
O=C(CNS(=O)(=O)c1cccs1)N1CCN(c2ccccc2F)CC1	M4 PAM 17
COCCNC(=O)CN(C(=O)c1ccc(N2CCCC2)nc1)c1ccccc1	none
CC1(C(=O)NCc2cccc(Cl)c2)Cc2c(-c3ccc4c(c3)OCO4)ccnc2O1 (stereo unspecified)	none
CC(C)n1nc(C(=O)NNC(=O)c2ccncc2)c2ccccc2c1=O	M4 PAM 23
O=C1/C(=C\c2ccc(O)c(O)c2)SC(=S)N1Cc1ccccc1	none
C#CC[N+]1(CC#Cc2ccccc2)CCCCC1	none
CCCOc1ccc(C(=O)NNC(=S)NC(=O)c2cccs2)cc1	M4 ag 109.7, CHRM5 antagonist 41.9, M4 antag 63.2, M5 ag 72.0
COc1cccc(C(C(=O)NC2CCCC2)N(C(=O)c2ccco2)C2CC2)c1OC (stereo unspecified)	none
COc1ccc(CCNC(=O)c2ccc(CSc3ccc(Cl)cc3)o2)cc1OC	M4 antag 30
CC(C)Cn1c(=O)oc2ccccc21	M4 PAM 20
COC(=O)c1ccc2c(C)c(C(C)(C)O)[nH]c2c1	none
O=C(NC1CCCC1)C(=O)N(Cc1cccnc1)C(C(=O)NCC1CCCO1)c1ccco1 (stereo unspecified)	none
CN(C)c1ccc(/C=C(/C#N)C(=O)NCc2ccccc2)o1	M5 ag 25.1
Cc1cccn2cc(CNS(=O)(=O)c3ccc4ccccc4c3)nc12	none
O=C(CN1CCCC1c1ccc2c(c1)OCCO2)NC(=O)Nc1ccccc1F (stereo unspecified)	none
Clc1ccc2c(c1)C(N1CCNCC1)Cc1ccccc1S2 (stereo unspecified)	CHRM5 antagonist 97, M4 antag 82
CN(C)CCN(C(=O)c1cccc2ccccc12)c1nc2cc3c(cc2s1)OCO3	none
Nc1nonc1N/N=C\c1ccccc1	M4 antag 27.1
COc1ccc(C(=O)/C=C2\Sc3ccccc3N2C)cc1	none
Cc1sc2ncnc(NCc3ccccc3)c2c1C	CHRM5 antagonist 29
CC(NC(=O)CN1CCN(S(=O)(=O)c2ccc(Br)cc2)CC1)c1ccccc1 (stereo unspecified)	none
CC(NC(=O)c1ccc(OC2CCN(Cc3ccccn3)CC2)cc1)c1nccs1 (stereo unspecified)	none
CCCCNC(=O)c1nc(C2CCN(S(=O)(=O)c3ccc(S(C)(=O)=O)cc3)CC2)oc1-c1ccccc1	CHRM5 antagonist 30
Cc1ccc(N2C(=O)c3ccc(C(=O)N4CCN(Cc5ccccc5)CC4)cc3C2=O)cc1	none
CC(C)(C)NC(=O)CSc1nnc(-c2ccccn2)n1Cc1ccccc1	none
O=S(=O)(NNc1ccc(F)cc1F)c1cccc(Cl)c1	M4 antag 67.0
COc1ccc(OC)c(NC(=O)c2ccc3c(c2)C(=O)N(CC2CCCO2)C3=O)c1 (stereo unspecified)	none
CCC(CC)N1CCN(S(=O)(=O)c2ccc(OC)cc2)CC1	CHRM5 PAM 20.7
CC(=O)c1cc2c(cc1NC(=O)Cn1nc(-c3ccc(C)cc3)ccc1=O)OCO2	none
CCOc1ccc(/C=N/NC(=O)CC(=O)NCc2ccccc2)cc1	CHRM5 PAM 27.5
Nc1nc(-c2ccc3c(c2)OCCO3)cs1	none

Assay outcomes deposited in PubChem BioAssay by The Scripps Research Institute Molecular Screening Center.
